Source: ChEMBL document CHEMBL3045343, “Nematicidal activity of 2-thiophenecarboxaldehyde and methylisothiocyanate from caper (Capparis spinosa) against Meloidogyne incognita” (J Agric Food Chem, 2012)
Converted amounts (≈) assume the structure as drawn.

Experiments:
Meloidogyne incognita [1] = assay: Nematicidal activity against Meloidogyne incognita (root-knot nematode) juveniles J2 assessed as paralysis after 1 day; assay type: functional, organism-based; settings: 24 h
Outline: (§1)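 M. incognita (Italian population reared on tomato cv. Roma VF) J2 hatched from egg masses in distilled water at 25 ± 2 °C. Methanol stocks diluted with Tween 20 in water (final methanol ≤1% v/v). Working solution at double strength mixed 1:1 with a suspension of 25 J2 per well. Held covered, dark, 20 °C. Paralysis scored by inverted microscope. Corrected by Schneider-Orelli against water control. EC50 from log-logistic regression. Six replicates; four experiments.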

Meloidogyne incognita [2] = assay: Nematicidal activity against Meloidogyne incognita (root-knot nematode) juveniles J2 assessed as paralysis after 1 hr; assay type: functional, organism-based; outline: as §1
Meloidogyne incognita [3] = assay: Toxicity against Meloidogyne incognita (root-knot nematode) juveniles J2 at 100 mg/L after 24 hr; assay type: functional
Outline: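 J2 were immersed in 100 mg/L test solution in multiwell plates containing 25 J2 per well. Plates were held in the dark at 20 °C. Paralysis or death was scored by microscope after 24 h and corrected against the water control.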

| Structure (SMILES) | EC50 (Meloidogyne incognita [1]) [µg/mL] | EC50 (Meloidogyne incognita [2]) [µg/mL] | mortality at 100 µg/mL (Meloidogyne incognita [3]) [%] |
| --- | --- | --- | --- |
| O/N=C/c1cccs1 [2-THIOPHENECARBOXALDEHYDE OXIME] | > 250 | > 250 | – |
| N#Cc1ccc(C=O)s1 | > 250 | > 250 | – |
| CN=C=S [METHYLISOTHIOCYANATE] | 7.86 (≈ 107 µM) | > 10 | – |
| O=Cc1cccs1 [2-THIOPHENENECARBOXALDEHYDE] | 14.1 (≈ 126 µM) | 105 (≈ 936 µM) | 100 |
| Cn1cccc1C=O | > 1000 | > 1000 | – |
| O=Cc1ccccn1 [2-PYRIDINECARBOXALDEHYDE] | 3.6 (≈ 33.6 µM) | 25 (≈ 233 µM) | 100 |
| O=Cc1ccc[nH]1 | 392 (≈ 4120 µM) | > 1000 | – |
| O=Cc1ccc(C=O)s1 [2,5-THIOPHENENEDICARBOXALDEHYDE] | 1.13 (≈ 8.06 µM) | 1.2 (≈ 8.56 µM) | – |
| O=C1CCCN1 [2-PYRROLIDONE] | > 250 | > 250 | – |
| O=C1Nc2ccccc2C1=O [ISATIN] | > 250 | > 250 | – |
| N#Cc1ccc(C#N)s1 [2,5-THIOPHENEDINITRILE] | > 250 | > 250 | – |
| N#Cc1cccs1 [2-THIOPHENECARBONITRILE] | > 100 | > 100 | – |
| N#Cc1c[nH]c2ccccc12 | 68.9 (≈ 485 µM) | > 250 | – |
| O=Cc1c[nH]c2ccccc12 [3-FORMYLINDOLE] | 301 (≈ 2070 µM) | > 250 | – |
| O=Cc1cccnc1 [NICOTINALDEHYDE] | > 10 | > 250 | – |
